Laboratory results as given in ChEMBL document CHEMBL4392853, “Characterising covalent warhead reactivity” (Bioorg Med Chem, 2019).
Activity calls are given as the source filed them. The rule behind the calls is not given here.

How the values were obtained:
[1] = Reversible drug reactivity against cysteine in PBS buffer by NMR assay
In short: (§1)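 Warhead reactivity toward cysteine was tracked by NMR, measuring the amount of warhead remaining in solution over time. Cysteine was used at 10x the warhead concentration, giving pseudo-first-order conditions. The rate constant is the gradient of the fitted line. Runs were at pH 7.4 and also at pH 9.8. Two warheads were run in triplicate and averaged; the others were run once.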

[2] = Drug reactivity against serine in PBS buffer by NMR assay
In short: (§2)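 NMR time-course following the warhead in solution with serine, with the amino acid at 10x the warhead concentration (pseudo-first-order). Run at pH 7.4. The rate constant was taken from the gradient of the line. Single determinations.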

[3] = Drug reactivity against cysteine in PBS buffer by NMR assay; in short: as §1
[4] = Reversible drug reactivity against serine in PBS buffer by NMR assay; in short: as §2
[5] = Irreversible drug reactivity against cysteine in PBS buffer by NMR assay; in short: as §1
[6] = Irreversible drug reactivity against serine in PBS buffer by NMR assay; in short: as §2
[7] = Drug reactivity against cysteine in PBS buffer assessed as rate constant by NMR assay
In short: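 Warhead reacted in solution with cysteine held at 10x the warhead concentration, giving pseudo-first-order kinetics. Remaining warhead was followed over time by NMR, and the rate constant was taken from the gradient of the line. Runs were at pH 7.4 and also at pH 9.8. Two warheads were run in triplicate and averaged; all others were run once.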

[8] = Drug reactivity against cysteine in PBS buffer assessed as half life by NMR assay

Compound | Activity [1] | Activity [2] | Activity [3] | Activity [4] | Activity [5] | Activity [6] | K [7] | T1/2 [8] [min]
C#CC(=O)c1ccccc1 | Active | Active | Active | Active | – | – | – | –
C=CC(=O)c1ccccc1 | Active | Active | Active | Active | – | – | – | –
N#Cc1ccccc1 | Active | inactive | inactive | Active | – | – | – | –
COC(=O)Nc1ccccc1 | – | Active | Active | – | – | – | – | –
O=S(=O)(F)c1ccccc1 | – | Active | Active | – | – | – | – | –
CC1(C)S[C@@H]2[C@H](N)C(=O)N2[C@H]1C(=O)O | – | inactive | inactive | – | Active | Active | – | –
N#Cc1ccccn1 | Active | inactive | inactive | Active | – | – | – | –
C=CS(=O)(=O)Nc1ccccc1 | Active | Active | Active | Active | – | – | 6.73 ×10⁻⁴ /s | 17.2
C=CC(=O)Nc1ccccc1 | Active | Active | Active | Active | – | – | 8.38 ×10⁻⁵ /s | –
CN(C)C/C=C/C(=O)Nc1ccccc1 | Active | Active | Active | Active | – | – | – | –
OB1OCc2ccccc21 | Active | inactive | inactive | Active | – | – | – | –
O=C1CC(c2ccccc2)N1 (stereo not drawn) | – | inactive | inactive | – | Active | Active | – | –
O=C(c1ccccc1)C(F)(F)F | Active | inactive | inactive | Active | – | – | – | –
O=C1CCN1c1ccccc1 | – | inactive | inactive | – | Active | Active | – | –
N#Cc1ncccn1 | Active | Active | Active | Active | – | – | – | –
c1ccc(C2CO2)cc1 (stereo not drawn) | Active | Active | Active | Active | – | – | – | –
